The results in this text go back to ChEMBL document CHEMBL1152560, “Substituted 2-arylbenzothiazoles as kinase inhibitors: hit-to-lead optimization” (Bioorg Med Chem, 2009).

A value given as a limit tells only on which side of the number the result lay.

One assay has as its target T1, Aurora kinase A (Homo sapiens, UniProt O14965).
T1 sequence (O14965 whole entry): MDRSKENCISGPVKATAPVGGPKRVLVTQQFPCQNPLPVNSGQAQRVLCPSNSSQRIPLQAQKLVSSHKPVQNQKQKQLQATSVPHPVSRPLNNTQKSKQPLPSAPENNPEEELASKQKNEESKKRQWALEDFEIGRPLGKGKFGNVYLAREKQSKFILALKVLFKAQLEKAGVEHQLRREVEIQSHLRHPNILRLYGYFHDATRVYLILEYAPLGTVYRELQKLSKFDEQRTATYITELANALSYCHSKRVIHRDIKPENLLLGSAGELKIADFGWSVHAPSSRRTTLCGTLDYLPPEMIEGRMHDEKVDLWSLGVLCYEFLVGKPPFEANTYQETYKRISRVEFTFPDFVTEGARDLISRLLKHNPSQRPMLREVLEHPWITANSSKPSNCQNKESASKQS
The experiment in a line: Inhibition of Aurora-A by microplate scintillation counting. The gist of the method:
(§1)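 Substrates: tetra(LRRWSLG) for Aurora A/B; poly(Ala,Glu,Lys,Tyr)6:2:5:1 for PDGFRβ; poly(Glu,Tyr)4:1 for TIE2 and VEGFR2. Stopped with 2% H3PO4.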

In a further assay the target is Aurora kinase B (Homo sapiens, UniProt Q96GD4). Kind of assay: Inhibition of Aurora-B by microplate scintillation counting. The method in brief:
as §1

Assay [1] has as its target T2, Epidermal growth factor receptor (Homo sapiens, UniProt P00533). Kind of assay: Inhibition of wild type EGF-R by microplate scintillation counting.
The target in assay [2] is Vascular endothelial growth factor receptor 2 (Homo sapiens, UniProt P35968). The experiment in a line: Inhibition of VEGFR2 by microplate scintillation counting.
Chain of Vascular endothelial growth factor receptor 2 (P35968 whole entry): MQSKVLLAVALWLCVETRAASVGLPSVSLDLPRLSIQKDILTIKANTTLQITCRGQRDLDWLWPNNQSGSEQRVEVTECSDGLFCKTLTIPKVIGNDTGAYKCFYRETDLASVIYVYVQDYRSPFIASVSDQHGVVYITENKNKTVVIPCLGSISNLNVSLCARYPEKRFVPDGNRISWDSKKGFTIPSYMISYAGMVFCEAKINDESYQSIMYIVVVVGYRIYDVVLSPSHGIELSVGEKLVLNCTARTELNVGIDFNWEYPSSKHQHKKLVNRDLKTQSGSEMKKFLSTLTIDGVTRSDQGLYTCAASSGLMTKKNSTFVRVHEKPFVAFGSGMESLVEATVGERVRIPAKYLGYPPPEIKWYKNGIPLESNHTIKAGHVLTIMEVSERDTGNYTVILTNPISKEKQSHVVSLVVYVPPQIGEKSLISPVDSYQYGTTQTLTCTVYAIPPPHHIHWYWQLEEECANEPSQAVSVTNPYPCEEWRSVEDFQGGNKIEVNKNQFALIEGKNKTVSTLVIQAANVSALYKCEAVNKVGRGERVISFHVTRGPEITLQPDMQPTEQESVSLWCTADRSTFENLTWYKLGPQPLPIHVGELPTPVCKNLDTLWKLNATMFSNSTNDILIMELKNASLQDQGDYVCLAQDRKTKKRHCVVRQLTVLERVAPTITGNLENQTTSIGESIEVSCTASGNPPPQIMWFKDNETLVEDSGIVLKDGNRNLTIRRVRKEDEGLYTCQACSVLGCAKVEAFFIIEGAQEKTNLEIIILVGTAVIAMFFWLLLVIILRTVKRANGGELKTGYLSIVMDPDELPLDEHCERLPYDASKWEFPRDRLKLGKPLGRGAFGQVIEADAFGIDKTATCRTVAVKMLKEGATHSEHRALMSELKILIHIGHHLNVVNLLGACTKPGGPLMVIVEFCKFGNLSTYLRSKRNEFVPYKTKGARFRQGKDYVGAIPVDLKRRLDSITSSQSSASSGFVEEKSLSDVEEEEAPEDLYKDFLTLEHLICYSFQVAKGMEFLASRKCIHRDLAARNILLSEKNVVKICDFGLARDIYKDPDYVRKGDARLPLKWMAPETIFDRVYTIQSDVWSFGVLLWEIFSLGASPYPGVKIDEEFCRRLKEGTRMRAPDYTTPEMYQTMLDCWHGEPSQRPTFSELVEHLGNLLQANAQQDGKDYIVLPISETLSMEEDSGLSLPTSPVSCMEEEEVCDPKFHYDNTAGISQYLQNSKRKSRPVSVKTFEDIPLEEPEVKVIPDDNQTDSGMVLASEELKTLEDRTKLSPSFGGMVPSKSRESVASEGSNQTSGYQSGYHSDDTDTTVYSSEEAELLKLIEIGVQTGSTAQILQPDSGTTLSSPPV
Assay [3] has as its target T3, Angiopoietin-1 receptor (Homo sapiens, UniProt Q02763). Kind of assay: Inhibition of TIE2 by microplate scintillation counting.
Assay [4] concerns the target Receptor tyrosine-protein kinase erbB-2 (Homo sapiens, UniProt P04626). Kind of assay: Inhibition of ERBB2 by microplate scintillation counting. The gist of the method:
(§2)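 Radiometric FlashPlate assay using recombinant kinase (10–200 ng/well) with poly(Glu,Tyr)4:1 substrate. Buffer: 60 mM HEPES-NaOH pH 7.5, 3 mM MgCl2, 3 mM MnCl2, 3 µM orthovanadate, 1.2 mM DTT, PEG 20000, 1 µM [γ-33P]-ATP. Run 80 min at 30 °C, stopped with H3PO4, and 33P incorporation counted.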

The target in assay [5] is Platelet-derived growth factor receptor beta (Homo sapiens, UniProt P09619). The experiment in a line: Inhibition of PDGFRbeta by microplate scintillation counting. The gist of the method: as §1
Assay [6] deals with Vascular endothelial growth factor receptor 3 (Homo sapiens, UniProt P35916). The experiment in a line: Inhibition of VEGFR3 by microplate scintillation counting. The gist of the method: as §2
Chain of Vascular endothelial growth factor receptor 3 (P35916 whole entry): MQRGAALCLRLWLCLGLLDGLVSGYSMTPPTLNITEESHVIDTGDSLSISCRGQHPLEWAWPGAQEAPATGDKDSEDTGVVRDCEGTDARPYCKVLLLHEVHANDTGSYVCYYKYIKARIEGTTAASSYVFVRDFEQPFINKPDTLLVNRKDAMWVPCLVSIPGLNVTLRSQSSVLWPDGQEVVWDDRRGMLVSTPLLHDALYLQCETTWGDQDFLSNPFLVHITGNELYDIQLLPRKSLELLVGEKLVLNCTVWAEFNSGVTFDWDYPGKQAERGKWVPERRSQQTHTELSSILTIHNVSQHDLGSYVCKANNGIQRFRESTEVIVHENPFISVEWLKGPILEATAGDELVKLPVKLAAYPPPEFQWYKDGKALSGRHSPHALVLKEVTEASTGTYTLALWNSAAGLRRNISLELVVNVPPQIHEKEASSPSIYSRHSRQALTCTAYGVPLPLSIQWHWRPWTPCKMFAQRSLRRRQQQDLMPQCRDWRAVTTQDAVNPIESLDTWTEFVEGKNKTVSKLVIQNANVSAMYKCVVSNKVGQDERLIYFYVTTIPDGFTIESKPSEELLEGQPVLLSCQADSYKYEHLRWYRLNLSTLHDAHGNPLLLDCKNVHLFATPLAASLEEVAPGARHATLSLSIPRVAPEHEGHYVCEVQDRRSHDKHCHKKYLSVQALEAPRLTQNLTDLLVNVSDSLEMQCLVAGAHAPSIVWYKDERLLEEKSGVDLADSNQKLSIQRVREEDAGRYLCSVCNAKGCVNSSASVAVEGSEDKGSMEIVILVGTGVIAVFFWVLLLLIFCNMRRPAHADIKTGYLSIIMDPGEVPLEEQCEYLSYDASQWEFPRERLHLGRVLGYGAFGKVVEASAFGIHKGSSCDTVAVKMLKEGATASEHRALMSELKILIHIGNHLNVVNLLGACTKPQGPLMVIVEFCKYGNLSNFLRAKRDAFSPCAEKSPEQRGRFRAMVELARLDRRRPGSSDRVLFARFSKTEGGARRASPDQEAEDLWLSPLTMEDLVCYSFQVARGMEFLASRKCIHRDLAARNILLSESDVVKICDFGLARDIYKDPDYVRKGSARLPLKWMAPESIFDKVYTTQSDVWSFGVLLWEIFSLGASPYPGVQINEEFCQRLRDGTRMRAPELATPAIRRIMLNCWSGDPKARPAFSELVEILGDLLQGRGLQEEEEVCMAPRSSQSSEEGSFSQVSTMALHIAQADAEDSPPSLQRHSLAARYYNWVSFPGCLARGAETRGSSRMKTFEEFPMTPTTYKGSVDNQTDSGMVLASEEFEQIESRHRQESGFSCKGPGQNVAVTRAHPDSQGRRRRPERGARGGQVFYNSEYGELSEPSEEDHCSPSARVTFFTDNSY
For assay [7], the target named is T2, Epidermal growth factor receptor. Kind of assay: Inhibition of EGFR in human HCT116 cells by cellular phosphorylation assay.
In assay [8] the target is T3, Angiopoietin-1 receptor. The experiment in a line: Inhibition of TIE2 in human HCT116 cells by cellular phosphorylation assay. It counts as cell-based, HCT-116. The method in brief:
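TIE2 autophosphorylation in cells expressing the receptor. Compound was applied, cells were stimulated, then lysed with phosphoprotein levels preserved. Phosphorylation was quantified by sandwich ELISA with a receptor-specific capture antibody and anti-phosphotyrosine antibody, relative to the stimulated high control.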

T3 sequence (Q02763 whole entry): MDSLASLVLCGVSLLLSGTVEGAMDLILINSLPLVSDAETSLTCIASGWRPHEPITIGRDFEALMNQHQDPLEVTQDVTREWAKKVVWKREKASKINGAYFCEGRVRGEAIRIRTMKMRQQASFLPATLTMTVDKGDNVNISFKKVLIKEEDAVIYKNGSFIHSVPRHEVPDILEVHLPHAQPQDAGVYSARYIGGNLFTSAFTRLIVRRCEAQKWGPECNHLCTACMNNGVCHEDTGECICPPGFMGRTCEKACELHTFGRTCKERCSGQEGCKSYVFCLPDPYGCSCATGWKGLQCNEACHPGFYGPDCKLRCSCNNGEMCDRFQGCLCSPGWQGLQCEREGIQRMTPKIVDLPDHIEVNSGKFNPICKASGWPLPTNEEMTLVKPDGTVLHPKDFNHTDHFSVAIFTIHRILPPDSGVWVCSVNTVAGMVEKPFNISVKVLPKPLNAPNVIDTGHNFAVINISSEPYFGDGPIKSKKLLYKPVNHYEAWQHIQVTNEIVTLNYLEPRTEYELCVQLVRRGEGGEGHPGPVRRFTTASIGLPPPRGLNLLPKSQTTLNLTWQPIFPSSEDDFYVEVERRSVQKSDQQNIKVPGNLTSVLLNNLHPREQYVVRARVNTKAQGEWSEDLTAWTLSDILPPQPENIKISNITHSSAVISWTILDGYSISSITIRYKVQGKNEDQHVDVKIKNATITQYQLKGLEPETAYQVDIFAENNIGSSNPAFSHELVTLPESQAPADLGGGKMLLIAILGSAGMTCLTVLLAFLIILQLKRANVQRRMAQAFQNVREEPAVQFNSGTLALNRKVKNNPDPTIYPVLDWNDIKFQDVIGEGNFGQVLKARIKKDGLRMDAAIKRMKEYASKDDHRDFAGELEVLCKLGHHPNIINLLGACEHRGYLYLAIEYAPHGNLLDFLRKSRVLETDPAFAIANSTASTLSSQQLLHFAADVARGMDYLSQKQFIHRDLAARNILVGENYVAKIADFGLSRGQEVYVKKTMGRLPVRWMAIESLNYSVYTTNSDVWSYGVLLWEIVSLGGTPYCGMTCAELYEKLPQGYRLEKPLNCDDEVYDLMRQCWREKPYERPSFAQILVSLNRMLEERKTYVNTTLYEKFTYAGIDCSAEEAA
T2 sequence (P00533 whole entry): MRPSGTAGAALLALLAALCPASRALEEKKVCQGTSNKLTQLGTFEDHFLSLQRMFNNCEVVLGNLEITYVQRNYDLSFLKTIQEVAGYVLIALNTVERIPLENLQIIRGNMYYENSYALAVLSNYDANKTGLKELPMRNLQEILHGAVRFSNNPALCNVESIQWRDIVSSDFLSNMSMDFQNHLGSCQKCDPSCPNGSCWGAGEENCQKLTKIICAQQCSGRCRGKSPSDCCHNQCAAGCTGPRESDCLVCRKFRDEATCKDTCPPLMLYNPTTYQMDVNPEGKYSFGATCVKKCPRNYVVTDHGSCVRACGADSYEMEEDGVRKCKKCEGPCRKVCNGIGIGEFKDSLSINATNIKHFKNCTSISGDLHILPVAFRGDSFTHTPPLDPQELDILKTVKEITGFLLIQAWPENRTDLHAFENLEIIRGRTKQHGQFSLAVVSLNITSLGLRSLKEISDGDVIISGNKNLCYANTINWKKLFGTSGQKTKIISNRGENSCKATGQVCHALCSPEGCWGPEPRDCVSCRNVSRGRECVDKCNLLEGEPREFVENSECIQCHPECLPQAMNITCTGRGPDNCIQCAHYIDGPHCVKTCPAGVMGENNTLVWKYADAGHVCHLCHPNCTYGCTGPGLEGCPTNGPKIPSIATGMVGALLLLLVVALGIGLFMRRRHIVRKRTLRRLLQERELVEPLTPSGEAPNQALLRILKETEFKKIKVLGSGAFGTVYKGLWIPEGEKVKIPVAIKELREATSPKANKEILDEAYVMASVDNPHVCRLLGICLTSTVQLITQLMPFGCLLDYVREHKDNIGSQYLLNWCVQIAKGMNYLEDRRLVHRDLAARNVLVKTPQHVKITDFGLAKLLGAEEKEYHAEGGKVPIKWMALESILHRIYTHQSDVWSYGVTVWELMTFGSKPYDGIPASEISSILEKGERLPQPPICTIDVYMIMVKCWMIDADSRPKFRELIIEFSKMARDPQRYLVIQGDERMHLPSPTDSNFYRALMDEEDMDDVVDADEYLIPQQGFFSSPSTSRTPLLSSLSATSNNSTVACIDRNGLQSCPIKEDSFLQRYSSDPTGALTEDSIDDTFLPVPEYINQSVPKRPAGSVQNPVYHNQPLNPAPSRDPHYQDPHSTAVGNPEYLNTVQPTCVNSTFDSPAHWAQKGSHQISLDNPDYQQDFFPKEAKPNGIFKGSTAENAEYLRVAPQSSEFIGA

As to `COc1cc(-c2nc3ccccc3s2)ccc1Nc1ncnc2cc(OCCCN3CCN(C)CC3)c(OC)cc12`, the IC50 is 65 nM at Aurora kinase A; 90 nM at Aurora kinase B; over 10000 nM in assay [1]; 3300 nM in assay [2]; 330 nM on Angiopoietin-1 receptor [3]; over 10000 nM in assay [4]. The IC50 came out at 5100 nM in assay [5] and 1700 nM in [6]. Also, the EC50 (in assay [7]; at Angiopoietin-1 receptor [8]) was over 10000 nM in each case.
Consider `COc1cc2c(Nc3ccc(-c4nc5cc(Cl)ccc5s4)cc3)ncnc2cc1OCCCN1CCN(C)CC1`, for which the IC50 on Aurora kinase A is 24 nM; on Aurora kinase B, 62 nM; in assay [1] it was over 10000 nM; in [2], 610 nM; against Angiopoietin-1 receptor [3] it was 510 nM; in [4] it was over 10000 nM. Moreover, the values for the IC50 in assay [5] and in [6] were over 10000 nM and 1300 nM, respectively. In addition, the half-maximal effective concentration (EC50) (in assay [7]; on Angiopoietin-1 receptor [8]) was over 10000 nM in each case.
Consider `COc1cc2c(Nc3ccc(-c4nc5ccccc5s4)c(OC)c3)ncnc2cc1OCCCN1CCN(C)CC1`, for which the IC50 against Aurora kinase A is 120 nM; at Aurora kinase B it was 300 nM; in assay [1], 2 nM; in assay [2], 1200 nM; against Angiopoietin-1 receptor [3], 110 nM; in [4], 5 nM. Moreover, the results for the IC50 in assay [5] and in assay [6] were 2100 nM and 7100 nM, respectively. Moreover, the figures for the EC50 (in assay [7]; on Angiopoietin-1 receptor [8]) were 9400 nM and over 10000 nM, respectively.
As to `COc1cc2c(Nc3ccc(-c4nc5cc(C(F)(F)F)ccc5s4)cc3)ncnc2cc1OCCCN1CCN(C)CC1`, the half-inhibitory concentration (IC50) at Aurora kinase A was 60 nM; against Aurora kinase B, 120 nM; in assay [1] it was over 10000 nM; in assay [2] it was over 10000 nM; against Angiopoietin-1 receptor [3], 3300 nM; in assay [4], over 10000 nM. For the same compound, the half-inhibitory concentration (IC50) in [5] was 8200 nM; in assay [6], over 10000 nM. Besides, the EC50 (in assay [7]; on Angiopoietin-1 receptor [8]) was over 10000 nM throughout.
As to `COc1cc2c(Nc3ccc(-c4nc5ccccc5s4)c(O)c3)ncnc2cc1OCCCN1CCN(C)CC1`, the IC50 against Aurora kinase A amounted to 91 nM; on Aurora kinase B it was 59 nM; in assay [1], 110 nM; in assay [2] it was 380 nM; against Angiopoietin-1 receptor [3] it was 120 nM; in [4] it was 780 nM. Further, the IC50 in assay [5] is 4500 nM; in assay [6], 520 nM. The EC50 in [7] is 33000 nM; at Angiopoietin-1 receptor [8] it was over 10000 nM.
Consider `COc1cc2c(Nc3ccc(-c4nc5ccccc5s4)c(F)c3)ncnc2cc1OCCCN1CCN(C)CC1`, for which the IC50 at Aurora kinase A is 9 nM; on Aurora kinase B it was 27 nM; in assay [1], 430 nM; in assay [2], 44 nM; on Angiopoietin-1 receptor [3], 9 nM; in [4], 300 nM. The results for the IC50 in assay [5] and in assay [6] were 2100 nM and 210 nM, respectively. In addition, the EC50 (in [7]; at Angiopoietin-1 receptor [8]) was over 10000 nM throughout.
`COc1cc2c(Nc3ccc(-c4nc5ccccc5s4)cc3F)ncnc2cc1OCCCN1CCN(C)CC1`: the IC50 on Aurora kinase A was 26 nM; at Aurora kinase B, 28 nM; in [1], 805 nM; in [2], 62 nM; at Angiopoietin-1 receptor [3], 29 nM; in assay [4], 2400 nM. The concentration for half-maximal inhibition (IC50) in assay [5] was 4400 nM; in assay [6] it was 350 nM. The values for the EC50 (in assay [7]; at Angiopoietin-1 receptor [8]) were over 10000 nM and 2100 nM, respectively.

The IC50 is the concentration at which inhibition is half-maximal. Usually EC50 stands for the concentration at which the effect is half-maximal. A low value points to greater potency.
